The results in this text go back to BindingDB's records for doi:10.1016/j.bmc.2016.07.028 (Jagiellonian University Medical College, 2016).

The structures appear in SMILES notation.

The target in assay [1] is T1, Adenosine receptor A2a (Homo sapiens, UniProt P29274). Nature of the assay: Antagonist activity at human adenosine receptor A2a expressed in CHO cell membranes assessed as inhibition of NECA-induced cAMP accumulation measured as NECA EC50 at 5 uM incubated for 15 mins in presence of [3H]cAMP by liquid scintillation counting (Rvb = 68 nM). The method, boiled down:
(§1)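 Stably transfected CHO cells (human A2A or A2B) grown in DMEM-F12 with 10% FCS at 37 °C, 5% CO2. The cells were seeded at 200,000/well, washed after 24 h and held 2 h in HBSS (pH 7.3) with 1 U/ml adenosine deaminase. Ro20-1724 was added to 40 µM final for 15 min, then NECA dilutions ± one fixed test concentration in 2.5% DMSO, in duplicate.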

The target of a further assay is T2, Adenosine receptor A2b (Homo sapiens, UniProt P29275).
T2 sequence (P29275 whole entry): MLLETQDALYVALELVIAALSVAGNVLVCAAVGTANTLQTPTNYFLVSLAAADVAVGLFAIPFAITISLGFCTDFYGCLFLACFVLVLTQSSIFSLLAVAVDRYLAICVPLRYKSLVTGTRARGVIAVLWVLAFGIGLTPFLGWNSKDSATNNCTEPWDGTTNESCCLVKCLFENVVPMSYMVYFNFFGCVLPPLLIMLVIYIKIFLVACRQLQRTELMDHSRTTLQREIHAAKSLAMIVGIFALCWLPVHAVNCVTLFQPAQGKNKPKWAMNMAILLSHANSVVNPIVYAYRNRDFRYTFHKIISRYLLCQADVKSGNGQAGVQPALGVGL
Briefly: Antagonist activity at human adenosine receptor A2b expressed in CHO cell membranes assessed as inhibition of NECA-induced cAMP accumulation measured as NECA EC50 at 2 uM incubated for 15 mins in presence of [3H]cAMP by liquid scintillation counting (Rvb = 73 nM). The method, boiled down: as §1
(cAMP levels reflect the balance of adenylyl cyclase and phosphodiesterase activity.)

The target of assay [2] is T1, Adenosine receptor A2a. Briefly: Antagonist activity at human adenosine receptor A2a expressed in CHO cell membranes assessed as inhibition of NECA-induced cAMP accumulation measured as NECA EC50 at 7 uM incubated for 15 mins in presence of [3H]cAMP by liquid scintillation counting (Rvb = 77 nM).

T1 sequence (P29274 whole entry): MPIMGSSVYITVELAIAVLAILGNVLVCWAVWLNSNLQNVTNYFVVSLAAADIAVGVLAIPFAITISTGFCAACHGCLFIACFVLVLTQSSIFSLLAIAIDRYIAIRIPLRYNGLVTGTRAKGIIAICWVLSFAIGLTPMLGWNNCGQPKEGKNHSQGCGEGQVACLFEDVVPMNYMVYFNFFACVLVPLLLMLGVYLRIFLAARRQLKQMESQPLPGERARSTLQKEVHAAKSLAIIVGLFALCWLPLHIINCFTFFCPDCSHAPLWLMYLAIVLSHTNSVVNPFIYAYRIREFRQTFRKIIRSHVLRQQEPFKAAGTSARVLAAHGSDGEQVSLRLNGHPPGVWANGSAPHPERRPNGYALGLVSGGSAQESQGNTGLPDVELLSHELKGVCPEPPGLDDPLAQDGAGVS

As to `CCN(CC)CCOc1ccc(CCN2CCCn3c2nc2c3c(=O)n(C)c(=O)n2C)cc1`, the EC50 at Adenosine receptor A2a [1] was determined as 460 nM. In the case of `CCCCn1c(=O)c2c(nc3n2CCCN3CCc2ccc(OCCN(CC)CC)cc2)n(CCCC)c1=O`, at Adenosine receptor A2b, the EC50 stood at 335 nM.

For `Cn1c(=O)c2c(nc3n2CCCN3CCc2ccc(O)cc2)n(C)c1=O` [9-(4-hydroxyphenethyl)-1,3-dimethyl-6,7,8,9-tetrahydropyrimido[1,2-a]purine-2,4(1H,3H)-dione], on Adenosine receptor A2a [2], the EC50 worked out at 302 nM.

By EC50 is commonly meant the concentration needed to bring the measured effect to its halfway point.
